Assays:
Liver microsome [1] = assay: Drug level in human liver microsomes treated with BILR402 at 1 uM by LC-MS/MS analysis in presence of CYP2C19 inhibitor ticlopidine; assay type: ADME
Outline: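 BILR 402 (1 μM) was incubated with human liver microsomes (0.05 mg/mL) for 30 min with NADPH, with or without ticlopidine 20 μM final as CYP2C19 inhibitor. BILR 402 depletion and BILR 355 formation were measured by LC-MS/MS.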

[2] = Drug excretion in mouse feces assessed as unchanged drug level; assay type: ADME, tissue-based; conditions: read-out: Drug excretion
[3] = Drug excretion in rat feces assessed as unchanged drug level; assay type: ADME, tissue-based; conditions: read-out: Drug excretion
[4] = Drug excretion in dog feces assessed as unchanged drug level; assay type: ADME, tissue-based, Canis lupus familiaris; conditions: read-out: Drug excretion
[5] = Drug excretion in mouse feces assessed as metabolite level; assay type: ADME, tissue-based
[6] = Drug excretion in rat feces assessed as metabolite level; assay type: ADME, tissue-based
[7] = Drug excretion in dog feces assessed as metabolite level; assay type: ADME, tissue-based, Canis lupus familiaris
Liver microsome [8] = assay: Drug metabolism in human liver microsomes assessed as BILR402 metabolite formation at 5 uM by LC-MS/MS analysis; assay type: ADME
Outline: (§1)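 Pooled human liver microsomes, cytosol or S9 (1 mg/mL) were incubated with BILR 355 (5 μM final) in 0.05 M potassium phosphate pH 7.4 at 37 °C for 60 min. Microsomes and S9 received 2.5 mM NADPH.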

[9] = Drug metabolism in human liver S9 fraction assessed as BILR402 metabolite formation at 5 uM by LC-MS/MS analysis; assay type: ADME, subcellular; conditions: s9, 5 µM; outline: as §1
Liver cytosol [10] = assay: Drug metabolism in human liver cytosol assessed as BILR402 metabolite formation at 5 uM by LC-MS/MS analysis; assay type: ADME, tissue-based; outline: as §1
Cytochrome P450 3A4 [11] = molecular target: T1, Cytochrome P450 3A4 (Homo sapiens, UniProt P08684); assay: Activity at recombinant CYP3A4 (unknown origin) expressed in baculovirus-infected insect cells treated with 1 uM BILR402 assessed as enzyme-mediated compound formation after 4 mins by LC-MS/MS analysis in presence of NADPH; assay type: ADME
Outline: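 rCYP3A4 (5 pmol/mL) incubated with BILR 402 at 1 or 10 μM in 0.1 M potassium phosphate/5 mM MgCl2, pH 7.4, with NADPH at 37 °C. Remaining BILR 402 and BILR 355 formed were read at 4 min by LC-MS/MS against a labelled internal standard.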

Liver microsome [12] = assay: Drug metabolism in human liver microsomes assessed as BILR516 disproportionate human metabolite formation at 5 uM after 60 mins by LC-MS/MS analysis; assay type: ADME; conditions: 1 h; outline: as §1
[13] = Drug metabolism in human liver S9 fraction assessed as BILR516 disproportionate human metabolite formation at 5 uM after 60 mins by LC-MS/MS analysis; assay type: ADME, subcellular; conditions: s9, 1 h; outline: as §1
Liver cytosol [14] = assay: Drug metabolism in human liver cytosol assessed as BILR516 disproportionate human metabolite formation at 5 uM after 60 mins by LC-MS/MS analysis; assay type: ADME, tissue-based; conditions: 1 h; outline: as §1
Cytochrome P450 3A4 [15] = molecular target: T1, Cytochrome P450 3A4; assay: Activity at recombinant CYP3A4 (unknown origin) expressed in baculovirus-infected insect cells treated with 10 uM BILR402 assessed as enzyme-mediated compound formation at 10 uM after 4 mins by LC-MS/MS analysis in presence of NADPH
[16] = Drug level in human liver S9 fraction treated with BILR402 at 10 uM by LC-MS/MS analysis in presence of NADPH; assay type: ADME, subcellular; conditions: s9, 10 µM
Outline: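 BILR 402 (10 μM final) was incubated with human liver S9 or cytosol (1 mg/mL protein) in 0.05 M potassium phosphate pH 7.4 at 37 °C. Runs were done with or without 2.5 mM NADPH. Samples at 10, 20, 30 and 60 min were quenched in nevirapine/acetonitrile, filtered and analysed by LC-MS/MS; duplicate.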

[17] = substrate: CCN1c2ncc(CCOc3ccnc4ccccc34)cc2C(=O)N(C)c2cccnc21; assay: Drug metabolism in human liver cytosol assessed as aldehyde-oxidase-mediated BILR516 metabolite formation after 10 mins by Eadie-Hofstee plot analysis; assay type: ADME, tissue-based
Outline: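 Human liver cytosol (0.1 mg/mL) was incubated with BILR 402 at 12 concentrations, 0.061–125 μM, for 10 min at 37 °C in 0.05 M potassium phosphate pH 7.4 without NADPH, within the linear range for protein and time. […] Apparent Km and Vmax were derived from the kinetic data.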

T1 sequence (P08684 whole entry): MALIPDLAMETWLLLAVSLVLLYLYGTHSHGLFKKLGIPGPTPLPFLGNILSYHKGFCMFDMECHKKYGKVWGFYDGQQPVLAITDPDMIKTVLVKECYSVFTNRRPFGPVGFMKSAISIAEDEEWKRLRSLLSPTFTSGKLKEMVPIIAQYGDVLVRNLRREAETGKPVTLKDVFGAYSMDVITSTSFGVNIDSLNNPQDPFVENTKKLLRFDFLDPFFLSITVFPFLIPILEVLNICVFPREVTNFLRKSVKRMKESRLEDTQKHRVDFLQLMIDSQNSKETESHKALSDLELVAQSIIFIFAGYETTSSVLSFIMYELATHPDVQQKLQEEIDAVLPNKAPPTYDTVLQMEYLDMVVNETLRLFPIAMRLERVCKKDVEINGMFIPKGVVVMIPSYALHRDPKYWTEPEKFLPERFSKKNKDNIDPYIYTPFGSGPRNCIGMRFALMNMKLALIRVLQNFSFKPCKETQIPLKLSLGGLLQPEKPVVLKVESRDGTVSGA

CCN1c2ncc(CCOc3cc[n+]([O-])c4ccccc34)cc2C(=O)N(C)c2cccnc21 [BILR 355]
Drug metabolism (Liver microsome [1]): metabolite_detected
dose excreted [2]: 0%
dose excreted [3]: 0%
dose excreted [4]: 0%
Drug excretion [5]: 72.5%
Drug excretion [6]: 72.5%
Drug excretion [7]: 72.5%
Drug metabolism (Liver microsome [8]): metabolite_not_detected
Drug metabolism [9]: metabolite_not_detected
Drug metabolism (Liver cytosol [10]): metabolite_not_detected
Drug metabolism (Cytochrome P450 3A4 [11]): 0.15 µM
Drug metabolism (Liver microsome [12]): metabolite_not_detected
Drug metabolism [13]: metabolite_not_detected
Drug metabolism (Liver cytosol [14]): metabolite_not_detected
Drug metabolism (Cytochrome P450 3A4 [15]): 0.9 µM

CCN1c2ncc(CCOc3cc(=O)[nH]c4ccccc34)cc2C(=O)N(C)c2cccnc21
Drug metabolism [16]: metabolite_detected

B1: Aldehyde oxidase (Homo sapiens) (protein)
chain: MDRASELLFYVNGRKVIEKNVDPETMLLPYLRKKLRLTGTKYGCGGGGCGACTVMISRYNPITKRIRHHPANACLIPICSLYGAAVTTVEGIGSTHTRIHPVQERIAKCHGTQCGFCTPGMVMSIYTLLRNHPEPTLDQLTDALGGNLCRCTGYRPIIDACKTFCKTSGCCQSKENGVCCLDQGINGLPEFEEGSKTSPKLFAEEEFLPLDPTQELIFPPELMIMAEKQSQRTRVFGSERMMWFSPVTLKELLEFKFKYPQAPVIMGNTSVGPEVKFKGVFHPVIISPDRIEELSVVNHAYNGLTLGAGLSLAQVKDILADVVQKLPEEKTQMYHALLKHLGTLAGSQIRNMASLGGHIISRHPDSDLNPILAVGNCTLNLLSKEGKRQIPLNEQFLSKCPNADLKPQEILVSVNIPYSRKWEFVSAFRQAQRQENALAIVNSGMRVFFGEGDGIIRELCISYGGVGPATICAKNSCQKLIGRHWNEQMLDIACRLILNEVSLLGSAPGGKVEFKRTLIISFLFKFYLEVSQILKKMDPVHYPSLADKYESALEDLHSKHHCSTLKYQNIGPKQHPEDPIGHPIMHLSGVKHATGEAIYCDDMPLVDQELFLTFVTSSRAHAKIVSIDLSEALSMPGVVDIMTAEHLSDVNSFCFFTEAEKFLATDKVFCVGQLVCAVLADSEVQAKRAAKRVKIVYQDLEPLILTIEESIQHNSSFKPERKLEYGNVDEAFKVVDQILEGEIHMGGQEHFYMETQSMLVVPKGEDQEMDVYVSTQFPKYIQDIVASTLKLPANKVMCHVRRVGGAFGGKVLKTGIIAAVTAFAANKHGRAVRCVLERGEDMLITGGRHPYLGKYKAGFMNDGRILALDMEHYSNAGASLDESLFVIEMGLLKMDNAYKFPNLRCRGWACRTNLPSNTAFRGFGFPQAALITESCITEVAAKCGLSPEKVRIINMYKEIDQTPYKQEINAKNLIQCWRECMAMSSYSLRKVAVEKFNAENYWKKKGLAMVPLKFPVGLGSRAAGQAAALVHIYLDGSVLVTHGGIEMGQGVHTKMIQVVSRELRMPMSNVHLRGTSTETVPNANISGGSVVADLNGLAVKDACQTLLKRLEPIISKNPKGTWKDWAQTAFDESINLSAVGYFRGYESDMNWEKGEGQPFEYFVYGAACSEVEIDCLTGDHKNIRTDIVMDVGCSINPAIDIGQIEGAFIQGMGLYTIEELNYSPQGILHTRGPDQYKIPAICDMPTELHIALLPPSQNSNTLYSSKGLGESGVFLGCSVFFAIHDAVSAARQERGLHGPLTLNSPLTPEKIRMACEDKFTKMIPRDEPGSYVPWNVPI
Km [17]: 0.772 µM
Vmax [17]: 0.000337 µmol/min
